# Source: PubChem BioAssay
# GSK3 alpha inh = blocks human GSK-3 alpha kinase; P49840; ADP-Glo luminescence, 60 min; inhibition, % at 10 µM; 320,000 compounds, 0.1% hits; AID 2650;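 active = more than half of replicates show inhibition above 20%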;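 note: GST-tagged GSK-3 alpha with peptide substrate and 25 µM ATP; 0% = DMSO neutral wells and 100% = GW8510 positive control wells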
# Dyrk1A ADPGlo = inhibitors of rat Dyrk1A kinase | Q63470 | ADP-Glo luminescence, NFATc1 peptide | inhibition, % at 12.5 µM | 310,000 compounds, 0.43% hits; in the data active = inhibition above about 50%;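 note: plate controls were vehicle with enzyme for no effect and no enzyme for full effect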
# GSK3beta inhib = inhibitors of human GSK3beta kinase. P49841. GST-GSK3beta kinase, ADP-Glo luminescence, 60 min; hits give low values. activity score (negative = inhibition), % at 10 µM. 300,000 compounds, 0.038% hits. AID 2097;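 active = more than half of replicate wells score below -50%, meaning over 50% inhibition versus plate controls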;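 note: 0% = median DMSO wells and -100% = median GW8510 positive control wells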
# Target sequence (P49841 whole entry, looked up): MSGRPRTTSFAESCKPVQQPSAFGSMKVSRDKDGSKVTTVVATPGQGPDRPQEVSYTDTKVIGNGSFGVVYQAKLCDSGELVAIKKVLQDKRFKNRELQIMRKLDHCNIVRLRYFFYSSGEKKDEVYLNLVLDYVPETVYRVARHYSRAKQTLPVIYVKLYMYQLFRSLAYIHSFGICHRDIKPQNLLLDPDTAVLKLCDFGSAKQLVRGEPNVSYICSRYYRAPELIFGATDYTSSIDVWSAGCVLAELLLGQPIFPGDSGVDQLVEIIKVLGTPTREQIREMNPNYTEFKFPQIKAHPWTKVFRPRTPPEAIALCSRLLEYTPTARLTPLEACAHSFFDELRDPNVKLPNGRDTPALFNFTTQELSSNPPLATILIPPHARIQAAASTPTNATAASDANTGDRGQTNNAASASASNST
#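 Test system – GST-tagged human GSK3beta kinase, cell-free · Incubation – 60 min enzyme reaction, room temperature · Signal – ADP-Glo luminescence · Also added – peptide substrate and ATP at 25 µM · Controls – DMSO neutral wells and GW8510 at 20 µM as positive · Buffer or medium – Tris/MgCl2 kinase buffer · Measure – Luminescence-derived activity versus plate DMSO and GW8510 wells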
# CDK5 inh = inhibitors of human CDK5/p35 kinase; AID 488839; Q00535+Q15078; 330,000 compounds, 0.01% hits; Recombinant CDK5/p35, ADP-Glo luminescence, 60 min; inhibition, % at 10 µM;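 active = highest replicate inhibition of at least 50% and at least 75% of replicates reaching 50%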;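 note: plate controls were DMSO neutral control for no effect and GW8510 at 10 µM for full effect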
# STK33 kinase inh = blocks human STK33 kinase activity. purified STK33, MBP phosphorylation, ADP-Glo luminescence. 320,000 compounds, 0.073% hits. inhibition, % at 10 µM;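 active = inhibition at or above 25%, using the most active replicate where run in duplicate; inactive = inhibition below 25%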
# Dyrk1A artifact = counter-screen for Dyrk1A inhibitors: ADP-Glo luciferase artifacts | shares compounds with Dyrk1A ADPGlo | ADP-Glo luciferase artifact assay, no Dyrk1A, luminescence | 1,300 tested, under 10 active | AC50, µM (top dose mostly 12 µM), for the others: top-dose activity change, negative = inhibition;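 active = fitted half-maximal dose AC50 no more than ten times the top valid tested dose, with luminescence dropping as dose rises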
# * = called active by the depositor; x = no result shown. This is one part of a sample in which hits are shown more often than they occur.
SMILES,GSK3 alpha inh,Dyrk1A ADPGlo,GSK3beta inhib,CDK5 inh,STK33 kinase inh,Dyrk1A artifact
COc1ccc(C2C3=C(CC(C)(C)CC3=O)Nc3n[nH]c(C)c32)cc1 (centres undefined),41,3,-33,0,2,x
CC/C(=N\NS(=O)(=O)c1ccc(C)cc1)c1ccco1,-5,-3,4,-2,1,x
O=C1NC(=S)SC1=Cc1cc(Br)ccc1O,x,84*,x,0,x,13%
CC(C)C[C@H]1COCCS(=O)(=O)N1Cc1cccc(Cl)c1,6,51*,-7,1,0,8%
CCC(=O)Nc1cccc(-c2cn3ccccc3n2)c1,2,3,4,-1,-1,x
COc1ccc(CNc2ncnc3sccc23)cc1,1,-2,3,0,0,x
Cc1cc(N)c2ccccc2n1,-1,-2,0,-1,0,x
O=[N+]([O-])c1ccc(SCc2ccncc2)nc1,0,0,-4,-2,1,x
CCN(CC)c1ccc(/C=C2\C(=O)c3ccc(C(=O)O)cc3C2=O)cc1,23,61*,x,6,61*,5%
CCOc1ccc(S(=O)(=O)N(CC(=O)NCc2ccncc2)c2ccc(C)cc2)cc1,0,1,1,-1,-4,x
O=C(NC1CCCC1)C(c1ccncc1)N(C(=O)Cn1nnc(-c2ccccc2F)n1)c1cccc(F)c1 (centres undefined),0,1,-1,0,0,x
COC(=O)c1c(-c2ccc(S(C)(=O)=O)cc2)sc2ccc(OC)cc12,-2,51*,x,1,0,10%
C=CCN1C(=O)/C(=C/c2ccccc2)S/C1=N/c1nccs1,-1,58*,1,-1,0,7%
Cc1ccc(-c2csc3ncnc(SCC(=O)O)c23)cc1,0,76*,4,0,6,9%
CNc1nc(N)c([N+](=O)[O-])c(NC2CCCCC2)n1,-2,-1,-1,0,-1,x
Cc1oc2ncnc(N)c2c1C,2,50*,-5,2,1,8%
CCCc1nn(C)c(C(=O)Nc2ccc3ccccc3c2)c1Cl,-1,-1,1,-4,-1,x
COc1ccc(N2C(=O)CC(N3CCN(S(=O)(=O)c4c(C)cc(C)cc4C)CC3)C2=O)cc1 (centres undefined),-3,-3,x,0,-2,x
c1coc(CNc2nc(-c3cccs3)cs2)c1,2,-9,1,-2,4,x
CC1(C)O[C@@H](CC(=O)O)[C@]23CO[C@H](C(=O)[C@]4(C)C2CC[C@@]2(C)[C@H](c5ccoc5)OC(=O)C5O[C@]524)[C@@H]13 (some centres undefined),-5,-3,x,-2,-1,x
NS(=O)(=O)c1ccc(-c2ccc(/C=C3\NC(=S)NC3=O)o2)cc1,4,75*,-28,5,-1,9%
CCCc1cc(-c2[nH]ncc2-c2ccc(C(=O)OCC)o2)c(O)cc1O,-1,17,0,34,1,x
CC(NCC(=O)Nc1ccccc1C(=O)NC1CC1)c1ccc(S(C)(=O)=O)cc1 (centres undefined),-2,2,x,0,-1,x
O=C(CN1CCN(c2ccccc2O)CC1)Nc1ccc2c(c1)OCCCO2,4,x,x,-1,5,x
Cc1ccnc(Nc2nc(-c3ccc(O)c(O)c3)cs2)c1,8,54*,x,6,10,6%
SMILES,GSK3 alpha inh,Dyrk1A ADPGlo,GSK3beta inhib,CDK5 inh,STK33 kinase inh,Dyrk1A artifact
Cc1nc2c(o1)C(=O)c1ccccc1C2=Nc1ccccc1,x,x,x,-2,x,x
Oc1ccc(/C=N/n2c(-c3ccccc3)n[nH]c2=S)cc1Br,10,56*,-6,8,8,11%
Cc1ccc(CNC(=O)CCS(=O)(=O)c2ccc3c(c2)CC(C)N3C(=O)C2CC2)cc1 (centres undefined),1,x,-1,x,-6,x
COc1c(C)cc(C(=O)C2CCCN(S(=O)(=O)N(C)C)C2)cc1C (centres undefined),x,-1,0,-1,x,x
CCc1nc2sc3c(c2c(=O)n1N)CC(C)(C)OC3,-2,0,1,0,2,x
N#CCN1CCN(CC(=O)Nc2cccc3ccccc23)CC1,-1,10,0,0,0,x
CC(=O)Nc1nc(C)c(-c2csc(Nc3ccc(O)cc3)n2)s1,24,76*,x,3,13,8%
CCn1c2ccccc2c2nc3ccccc3nc21,2,1,2,1,3,x
COc1ccc(C=C2SC(=S)NC2=O)cc1,x,76*,x,1,x,5%
O=C(O)c1cccc2c1/C(=N/O)c1ccccc1-2,2,81*,1,-3,4,9%
Cc1ccc2c(c1)N(CC(=O)NC1CCCCC1)C(=O)c1cccnc1O2,x,58*,2,-1,x,6%
Cn1cc(CN2CCC(C(O)c3cccs3)CC2)c(-c2cccc(Cl)c2)n1 (centres undefined),0,1,2,-2,0,x
CCOC(=O)C1CCCN(c2c(NCCN(C)Cc3ccccc3)c(=O)c2=O)C1 (centres undefined),-1,61*,-4,0,-1,6%
C[n+]1c(-c2ccc(C=NNC(=O)c3ccc(C(=O)NN=Cc4ccc(-c5cn6ccccc6[n+]5C)cc4)cc3)cc2)cn2ccccc21,x,2,x,3,x,x
Cc1c(C(=O)O)cccc1-n1c(C)cc(/C=N/Nc2ccc([N+](=O)[O-])cn2)c1C,35,59*,-9,6,9,9%
CC(O)[C@H]1CNC(=O)C(=O)N1CCCCC1CCCCC1 (some centres undefined),1,-3,-2,-1,0,x
COc1ccc2nc3cc(Cl)ccc3c(Nc3ccc(O)c(CN4CCN(C)CC4)c3)c2c1,x,62*,x,2,x,9%
O=C(/C=C/c1ccc(Cl)cc1)Nc1nccs1,x,-2,2,1,x,x
NC(=O)c1cc(Br)cc2c3c([nH]c12)CCCC3,36,55*,3,1,9,7%
O=C(O)C1CC(O)CN1C(=O)c1ccco1 (centres undefined),0,-3,1,-1,-1,x
NC1=NC(=O)/C(=C/c2ccc(-c3ccc(S(N)(=O)=O)cc3)o2)S1,65*,77*,-2,40,0,13%
O=C1[C@H]2[C@H](C=CC[C@H]2C(=O)N2CCOCC2)CCN1Cc1ccccc1,-1,53*,2,0,0,10%
COCCCN(C(C)=O)c1nc(-c2ccc(OC)cc2)cs1,0,76*,-4,-3,-1,7%
O=S(=O)(c1cnc[nH]1)N1CCN(c2ccc(F)cc2)CC1,-5,-2,2,0,0,x
O=C(Nc1ccc(Cl)cc1)Nc1ccc2c(c1)N1CCN=C1S2,-1,68*,-1,1,1,10%
O=C(Nc1cccc2c1C(=O)NC2=O)c1cccc(N2C(=O)CCC2=O)c1,6,3,-8,-2,3,x
Cc1sc(NC(=O)c2ccco2)nc1-c1ccccc1,-3,52*,4,1,3,10%
